Bioassay records from PubChem BioAssay.
CSC inhib = cancer stem cell inhibition; cancer stem cell-like cells viability, luminescence; inhibition, % at 7.5 µM; actives 1.1% (n = 300,000); AID 2717; in the data active means inhibition above about 75%; inconclusive means no clear call, values can overlap the other calls; tested in HMLE shEcad cells
T cruzi repl = blocks replication of Trypanosoma cruzi | T. cruzi beta-gal in NIH3T3, luminescence, 90 h | inhibition, % (no concentration beside the values) | actives 1.4% (n = 300,000);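 active means mean inhibition across valid replicates above about 55%, limit read from the data; inconclusive means mean below that limit but half or more replicates reach it; inactive means mean below it, under half of replicates reach it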;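 further: signal also drops with host cell toxicity which is not excluded here; higher percent means less beta-gal luminescence so fewer parasites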
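Assay system: NIH/3T3 fibroblasts plus reporter T. cruzi. Amount: NIH/3T3 cells, 5,000 per well. Buffer or medium: DMEM, 2% fetal bovine serum. Doses: compound pinned at 50 nL/well, DMSO. Schedule: ≥90 h infection period, 3 h prior cell attachment. Signal: luminescent β-galactosidase signal after 60 min lysis. Read-out: parasite load inhibition, %.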
Beta cell apopt = blocks beta cell apoptosis. INS-1E cytokine-induced death, ATP luminescence, 48 h; percent of positive-control rescue, neutral wells zero. actives 0.8% (n = 300,000). protection from apoptosis, % (no concentration beside the values);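 active means Every replicate reaches about 75%, or at least half do and their mean reaches it too, limit read from the data; inconclusive means At least half of replicates reach the limit but their mean does not; inactive means Under half of replicates reach the limit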;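 further: higher means more ATP so stronger rescue from cytokine killing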
UPR XBP1 act = adaptive UPR (XBP1) activation | CHO-XBP1 luciferase reporter, IRE1-XBP1 UPR activation, luminescence; percent of tunicamycin response, DMSO as zero | activation, % at 20 µM | actives 0.33% (n = 330,000);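 active means versus positive control, 20 µM dose yields 30% or more activation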
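incubation = overnight seeding at 37 °C, 6 h compound treatment at 37 °C | assay system = CHO-XBP1 cells stably carrying IRE1-XBP1-driven luciferase reporter | input = 1000 cells per well | detection = luciferase luminescence | dosing = single point, 20 µM final compound, 1% DMSO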
CHOP UPR activ = activators of apoptotic arm of unfolded protein response (CHOP); CHO-CHOP luciferase reporter, UPR activation, luminescence; percent of tunicamycin response over DMSO baseline; activation, % at 10 µM; actives 0.34% (n = 330,000); AID 449763;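 active means at 10 µM dose, activation of 40% or more, normalized to positive control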
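measured by = luciferase luminescence | assay system = CHO-CHOP cells, stable luciferase reporter of PERK-eIF2a-CHOP signalling | amount = 500 reporter cells seeded per well | timing = 6 h compound exposure at 37 °C after overnight seeding | controls = positive tunicamycin 10 µg/mL, negative DMSO alone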
Mdm2 MdmX PPI = human Mdm2/MdmX binding inhibition. inhibition, % at 8 µM. SaOS-2 split-luciferase Mdm2/MdmX complementation, luminescence. O15151+Q00987. AID 485346. actives 3% (n = 330,000);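 active means inhibition of at least 50% at 8 µM in the primary screen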
XBP1 UPR conf = confirmation of adaptive unfolded protein response (XBP1) activators; shares compounds with UPR XBP1 act; CHO-XBP1 IRE1-XBP1 luciferase reporter, luminescence; activation, % at 20 µM; actives 63% (n = 1,000); AID 485299;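 active means reporter signal at least 30% of the positive control's activation in two or more of four replicate wells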
Mdm2-MdmX conf = human Mdm2/MdmX binding inhibition, confirmed | actives 55% (n = 10,000) | luminescent assay | shares compounds with Mdm2 MdmX PPI | inhibition, % at 8 µM | AID 489028; in the data active means inhibition above about 40%
FLuc counter = full-length luciferase inhibition in Mdm2/MdmX counter-screen; SaOS-2 full-length luciferase counterscreen, luminescence; actives 77% (n = 6,200); shares compounds with Mdm2 MdmX PPI; inhibition, % at 8 µM; AID 504607;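 active means mean inhibition at 8 µM reaching about 37%, which flags the compound as non-specific, limit read from the data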;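 further: p53-null SaOS-2 cells with luciferase driven by a doxycycline-inducible promoter; compound on cells about two nights before reading with doxycycline added after day one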
Hits are given with their value; . = inactive; ? = inconclusive; / = no result shown. An excerpt weighted towards active compounds, which were near 5% of everything screened.

SMILES | CSC inhib | T cruzi repl | Beta cell apopt | UPR XBP1 act | CHOP UPR activ | Mdm2 MdmX PPI | XBP1 UPR conf | Mdm2-MdmX conf | FLuc counter
CCC(=O)Nc1nnc(SCC(=O)c2ccc3c(c2)Cc2ccccc2-3)s1 | . | . | / | 52 | . | 55 | 29 | . | /
COc1ccc(-c2csc(C3=C(O)CN(Cc4ccc(Cl)cc4)C3=N)n2)cc1OC | . | . | . | 43 | . | . | 134 | / | /
COc1cc(/C=C/c2ccc3cccc(O)c3n2)cc(Cl)c1OC | 91 | . | . | 66 | . | 100 | . | . | /
COc1cc(/C=N/Nc2nc(Nc3ccc(C)cc3)nc(-n3nc(C)cc3C)n2)cc(OC)c1OC | . | 58.1 | . | 50.5 | . | 59.3 | 68.9 | 72.7 | 62.0
CCc1c(C)nc(Nc2nc(C)c3cc(OC)ccc3n2)[nH]c1=O | . | . | . | . | . | . | / | / | /
Cc1cc(C)nc(NS(=O)(=O)c2ccc(NC(=O)c3cc4c(=O)n5cccc(C)c5nc4n3C)cc2)n1 | . | . | . | 101 | . | . | . | / | /
O=C(NCc1cccnc1)c1ccc(COc2ccc(Cl)cc2)cc1 | . | . | . | . | . | . | / | / | /
Cc1ccc(C(=O)Nc2ccc(C(=O)O)cc2)cc1S(=O)(=O)NCc1ccccc1 | . | . | . | . | . | . | / | / | /
Cc1cc(C(=O)N/N=C/c2ccc(OC(=O)c3ccccc3Br)cc2)n[nH]1 | . | . | . | . | . | . | / | / | /
CC(=O)N/N=C(\N)c1nonc1N | . | . | . | . | . | . | / | / | /
COc1cc(C)ccc1OCC(=O)OCC(=O)c1[nH]c(C)c(C(C)=O)c1C | . | / | . | . | . | . | / | / | /
CN(C)c1ccc(/C=N/NC(=O)c2nnn(-c3nonc3N)c2CN2CCCCCC2)cc1 | . | . | . | 59.1 | . | . | . | / | /
COc1ccc(C(=O)c2c(-c3ccc(OC)cc3)oc3ccccc23)cc1 | . | / | . | . | . | . | / | / | /
O=C(NCC(O)CO)c1csc(Nc2cccc3ccccc23)n1 (stereo not drawn) | / | . | / | . | . | . | / | / | /
O=C(O)CCN1C(=O)/C(=C\c2cccc(OCc3ccccc3)c2)SC1=S | . | . | . | . | . | . | / | / | /
COC(=O)c1sc(NC(=O)c2cnccn2)c(C(=O)OC)c1C | . | . | . | 41 | . | . | . | / | /
Cc1sc2ncnc(N/N=C/c3ccc(O)cc3)c2c1C | . | . | . | . | . | . | / | / | /
COc1cc(OC)c2c(-c3cccc(-c4ccc(CO)cc4)c3)cc(=O)oc2c1 | / | / | / | 34.1 | . | 74.1 | 29.7 | 63.3 | 62.0
COC(=O)Nc1ccc(S(=O)(=O)N2CCCCC2)cc1 | . | . | . | . | . | . | / | / | /
N#Cc1cc2c(nc1SCC(=O)Nc1sc3c(c1C#N)CCC3)CCCC2 | . | . | . | 51.4 | . | . | 29.7 | / | /
COc1ccc(/C=N/Nc2nnc(-c3ccccc3)c(=O)[nH]2)cc1 | . | . | / | 49 | . | 76 | 73 | . | /
O=C(c1ccc(Br)o1)N(Cc1ccccc1)c1ccccn1 | . | . | . | . | . | . | / | / | /
Clc1nc(-c2cccnc2)nc2scc(-c3ccccc3)c12 | . | . | . | . | . | . | / | / | /
Oc1[nH]c2ccccc2c1N=Nc1nc(Nc2ccccc2)nc(N2CCOCC2)n1 | . | . | . | 86 | . | 80 | . | 81 | 59
Cc1ccc(NC(=O)c2cc(S(=O)(=O)N(C)C)ccc2N2CCCC2)cc1S(=O)(=O)N(C)C | . | . | . | 53.0 | . | . | 67.1 | / | /
SMILES | CSC inhib | T cruzi repl | Beta cell apopt | UPR XBP1 act | CHOP UPR activ | Mdm2 MdmX PPI | XBP1 UPR conf | Mdm2-MdmX conf | FLuc counter
COc1ccc(-c2cc(C(F)F)n3ncc(C(=O)N4CCc5ccccc5C4)c3n2)cc1 | . | . | . | 37.6 | . | . | 72.6 | / | /
Cc1cc(-n2c(SCC(=O)Nc3ccc(F)c(F)c3)nc3n[nH]c(C)c3c2=N)ccc1Cl | . | . | 76.2 | 34.5 | . | 93.9 | 60.2 | 71.5 | 41.6
CS(=O)(=O)N1CCN(c2ccc(NC(=O)c3ccc(-c4ccc(Cl)cc4)o3)cc2)CC1 | . | . | . | . | . | . | / | . | /
CCn1c2ccccc2c2cc(Nc3cc(C)nc4ncnn34)ccc21 | . | . | . | 36 | . | 83 | . | 72 | 109
CCOC(=O)c1c(C)[nH]c(C)c1S(=O)(=O)NCC1CCN(Cc2ccccc2OC)CC1 | . | . | . | . | . | . | / | / | /
Cn1nnnc1Sc1ncnc2scc(-c3ccc(Br)cc3)c12 | / | / | . | 100 | . | 99 | 141 | 100 | 53
C#CCOCCOCCOCCNc1nc(N2CCN(C(=O)CCCCCCCCCCNC(=O)[C@@H](CCSC)n3cc(CCO)nn3)CC2)nc(N2CCN(C(=O)CCCCCCCCCCNC(=O)[C@H](CCCN=C(N)N)n3cc(C[C@@H](C)CC)nn3)CC2)n1 | . | / | . | . | . | . | / | / | /
CCc1noc(C)c1C(=O)NC1CCCc2c1cnn2-c1cc(C)cc(C)c1 (stereo not drawn) | . | . | . | . | . | . | / | / | /
O=C(Cc1csc(Nc2nc(=S)[nH]c3ccccc23)n1)NCCCN1CCN(c2ccccc2F)CC1 | . | . | . | 63.5 | . | 97.9 | . | . | /
CC1=Nc2ccccc2/C1=C\c1sc(Nc2ccc(C)cc2)nc1O | 85 | . | . | 33 | . | . | 40 | / | /
Cc1ccc(-c2nc3ncccc3o2)cc1NC(=O)c1cccs1 | . | . | . | . | . | . | / | / | /
CCn1cc([N+](=O)[O-])c(C(=O)N2N=C(c3ccc(OC)cc3OC)CC2c2ccccc2O)n1 (stereo not drawn) | . | . | / | . | . | . | / | / | /
Cc1ccc(S(=O)(=O)N(C)C)cc1NC(=O)CCCNC(=O)c1ccc(Cl)cc1 | . | . | . | . | . | . | / | / | /
CCn1ccnc1CNC(=O)c1ccc2oc(CCCc3ccccc3)nc2c1 | . | . | . | . | . | . | / | / | /
CN1C(c2ccc(F)cc2)=CS/C1=C(/C#N)c1nnc(N2CCOCC2)n1-c1ccccc1 | . | . | . | . | . | . | / | / | /
COCCNC(=O)C1CC(c2cccc(F)c2)=NO1 (stereo not drawn) | . | . | . | 31 | . | . | . | / | /
O=C1c2cccc3cc(Br)cc(c23)C(=O)N1Nc1ccc(Br)cc1 | . | . | . | 40 | . | 73 | 33 | 63 | 74
